Screening data deposited in PubChem BioAssay by Sanford-Burnham Center for Chemical Genomics.
Rows were chosen to be rich in hits. Some 1.1% of all compounds tested hit in one or more screens of this group.
Diaphorase inh = inhibits diaphorase or chemically oxidizes, flagging diaphorase assay artifacts. diaphorase resazurin-to-resorufin fluorescence, NADH, 16 min; bacterial (C. kluyveri) enzyme, not human. inhibition, % at 20 µM. 190,000 compounds, 0.69% hits. AID 1217;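 active = primary screen inhibition at 20 µM above a set limit, cut at about 50% in these data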;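 note: plate controls were DMSO with full reaction for no effect and wells lacking NADH for full effect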
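Detection: fluorescence of resorufin formed from resazurin, Ex 544/Em 590 nm; test system: Clostridium kluyveri diaphorase enzyme; amount: 0.14 U/mL diaphorase, enzyme working solution; times: 16-min room-temperature incubation before reading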
Diaphorase act = activates diaphorase or chemically reduces, flagging diaphorase assay artifacts. Diaphorase/resazurin coupled assay, resorufin fluorescence, 16 min; stronger effect = higher value; 1 = vehicle wells, 0 = NADH-free wells. 190,000 compounds, 0.005% hits. activation factor at 20 µM. AID 1229;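 active = diaphorase activity raised at least twofold by the compound at 20 µM; inactive = activation factor below 2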
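Material: purified diaphorase enzyme from Clostridium kluyveri; Also added: 0.114 mM NADH and 0.1 mM resazurin, final amounts; Doses: single compound dose of 20 µM, 1% DMSO final; Times: 16 min enzyme reaction, ambient temperature; Detection: resorufin fluorescence, excitation 544 nm, emission 590 nm; Measure: increased resorufin signal from activators or reducing compounds.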
PMI act satM6P = activators of human phosphomannose isomerase at near-saturating mannose 6-phosphate; 190,000 compounds, 0.34% hits; P34949; coupled PMI enzyme assay, resazurin fluorescence, 20 min; stronger effect = higher value; 1 = untreated enzyme, 0 = substrate-free blank; AID 1216; activation factor at 20 µM;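 active = activation factor of 2 or more at 20 µM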
Target sequence (P34949 whole entry, looked up): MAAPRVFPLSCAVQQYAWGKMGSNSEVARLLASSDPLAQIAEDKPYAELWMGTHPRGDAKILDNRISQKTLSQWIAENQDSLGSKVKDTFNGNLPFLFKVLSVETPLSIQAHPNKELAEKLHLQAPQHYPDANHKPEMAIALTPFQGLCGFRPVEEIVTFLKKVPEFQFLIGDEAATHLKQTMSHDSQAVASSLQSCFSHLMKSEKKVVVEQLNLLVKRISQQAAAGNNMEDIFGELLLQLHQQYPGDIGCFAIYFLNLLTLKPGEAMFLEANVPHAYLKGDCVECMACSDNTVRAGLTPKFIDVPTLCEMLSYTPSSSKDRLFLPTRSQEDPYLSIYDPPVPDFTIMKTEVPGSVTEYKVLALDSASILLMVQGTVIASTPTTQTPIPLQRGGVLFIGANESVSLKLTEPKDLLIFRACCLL
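Material: human phosphomannose isomerase with PGI, G6PDH, diaphorase coupling enzymes; amount: PMI at 15 ng/mL final; also added: Mannose-6-phosphate 1.0 mM (near-saturating) plus 0.22 mM NADP+; incubation: enzyme reaction with compound 20 min at room temperature; signal: resorufin fluorescence (Ex 544/Em 590 nm) from resazurin via diaphorase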
PMI act = activators of human phosphomannose isomerase | P34949 | purified human PMI, coupled resazurin fluorescence, 20 min; stronger effect = higher value; 1 = vehicle control, 0 substrate-free wells | activation factor at 20 µM | 190,000 compounds, 0.005% hits;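 active = activation factor of 2 or more at 20 µM, relative to plate controls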
G6PDH counter = counter-screen for G6PDH assay hits: L. mesenteroides G6PDH inhibition; Purified L. mesenteroides G6PDH, diaphorase/resazurin coupled fluorescence, 45 min; inhibition, % at 5 µM; 200,000 compounds, 0.12% hits; AID 1020; in the data active = inhibition above about 50%
Starred values were filed as active, the others as inactive.

SMILES	Diaphorase inh	Diaphorase act	PMI act satM6P	PMI act	G6PDH counter
CSc1n[nH]c2nc3c(c(=O)n12)C1(CCCC1)Cc1ccccc1-3	8	0.9	2.2*	1.6	-3
CCOC(=O)N1CCC2(CC1)C(C#N)=C(N)Oc1c2c(C)nn1-c1cccc(Cl)c1	17	0.8	2*	1.5	-1
CC(=O)NC(c1ccccc1)c1cc([N+](=O)[O-])c2cccnc2c1O (stereo not given)	56*	0.4	0.4	0.7	61*
COc1cc(OC)c(C2CC(=O)N3CN(c4ccc(C)cc4)CSC3=C2C#N)cc1OC (stereo not given)	46	0.5	0.7	0.7	44
C=CCn1c(SCC(=O)Nc2ncc(Cc3cc(C(F)(F)F)ccc3Cl)s2)nnc1-c1ccncc1	12	0.9	1	1	8
COc1cc(/C=N/NC(=O)C(Cc2c[nH]c3ccccc23)NC(=O)OCC(C)C)cc([N+](=O)[O-])c1O (stereo not given)	18	0.8	0.9	1	-15
Cc1cnccc1CN(C)Cc1cn(C)nc1-c1cccc(Cl)c1	50*	0.5	1	0.9	6
Nc1ccc2[nH]ncc2c1	58*	0.4	0.5	0.5	45
CCn1c(SCC(=O)c2ccc(O)c(O)c2)nnc1-c1ccc(C)cc1	56*	0.4	0.9	0.6	0
CC(=O)Oc1ccc(C(=O)[C@H]2[C@H]3C(=O)N(c4ccc5ccccc5c4)C(=O)[C@H]3[C@@H]3C=CC=NN32)cc1	25	0.8	2.1*	1.6	1
Cc1cc(C)cc(Nc2cc(=O)n(C3CCCCC3)c(=O)[nH]2)c1	17	0.8	0.8	0.9	2
CC(=O)CCc1ccc(Oc2nc(-c3cccnc3)nc3ccccc23)cc1	20	0.8	0.9	0.9	-2
COC(=O)C(NNc1ccccc1C)(NC(=O)c1ccc(F)cc1)C(F)(F)F (stereo not given)	12	0.9	2.2*	1.6	12
Cc1ccc(CSCCNC(=O)c2ccc(NS(C)(=O)=O)cc2)cc1	3	1	1.1	1	0
CCOC(=O)C1(C)/C(=N/Nc2ccccc2)C(=O)C(=O)N1c1ccccc1 (stereo not given)	20	0.8	2.1*	1.7	12
Cc1ccc(S(=O)(=O)/N=C2/C=C(Sc3ncn[nH]3)C(=O)c3ccccc32)c(C)c1	69*	0.3	0.1	0	37
CN1CSC2=C(C#N)C(c3cccc(OCc4ccccc4)c3)CC(=O)N2C1 (stereo not given)	17	0.8	0.4	0.7	14
O=C(CCN1C(=O)C2C3C=CC(C4CC34)C2C1=O)Oc1cccc2cccnc12 (stereo not given)	24	0.8	0.7	0.8	53*
COc1ccc(S(=O)(=O)Nc2nc3c(s2)CCCC3)cc1	11	0.9	1	1	3
CC[n+]1ccc(/C=C2\Sc3ccccc3N2CCCS(=O)(=O)[O-])c2ccccc21	7	0.9	0.9	0.9	15
CCCOc1ccc(C(=O)CCN2CCN(C(=O)OCC)CC2)cc1	6	0.9	1.1	1.1	9
N#Cc1c(NC(=O)c2ccccc2Cl)n(Cc2ccccc2)c2nc3ccccc3nc12	38	0.6	0.7	0.7	-13
CC(C)(C)C(=O)CNCC(=O)C(C)(C)C	-23	1.2	2.1*	1.8	12
O=c1c(-c2ccccc2)[n+]([O-])c2ccccc2n1O	7	0.9	0.9	0.9	9
CCc1nnc(NS(=O)(=O)c2ccc(N=CC3=C(O)CC(C)(C)CC3=O)cc2)s1	3	1	1.2	1.3	7
SMILES	Diaphorase inh	Diaphorase act	PMI act satM6P	PMI act	G6PDH counter
Cc1ccc(C)n1-c1ccc(N2CCOCC2)c(Br)c1	56*	0.4	1	1	0
CCOC(=O)C1C(c2ccc(O)c(OC)c2)NC(=S)NC1(O)C(F)(F)F (stereo not given)	13	0.9	1	1	2
O=C1CCCC2=C1C(c1ccc(O)c(O)c1)Nc1ccc3ncccc3c12 (stereo not given)	71*	0.3	0.5	0.5	28
Cc1ccc(C(=O)Nc2cc(C(C)C)c(O)c(C(C)C)c2)cc1	27	0.7	0.8	0.8	5
CS(=O)(=O)N1CCN(C(=O)NC2CCCCC2)CC1	-2	1	1.1	1	7
Oc1c(C(c2cccs2)N2CCN(c3ccccc3)CC2)ccc2cccnc12 (stereo not given)	38	0.6	0.5	0.4	10
CC(=O)c1ccc2noc(-c3ccc(C)cc3)c2c1	3	1	2*	1.9	2
CCOC(=O)C(C(=O)OCC)c1cc(Br)c2noc3c2c1C(=O)c1ccccc1-3	62*	0.4	0.5	0.7	56*
Cc1ccccc1S(=O)(=O)Nc1nc2ccccc2nc1N1CCOCC1	16	0.8	0.9	0.9	11
O=c1c2c([N+](=O)[O-])cc([N+](=O)[O-])cc2sn1-c1ccc(Br)cc1	67*	0.3	0	-0.1	-4
CCC1=C/C(=C/c2sc3ccccc3[n+]2CC)CC(C)(C)C1	17	0.8	2.3*	1.6	-3
Cc1ccc(SCC(=O)Nc2ccc(-c3nc4ccccc4[nH]3)cc2)cc1	5	0.9	1	1.1	-4
CCOc1ccc(-n2c(=S)sc3c(=O)[nH]c(SCC(=O)C(C)(C)C)nc32)cc1	68*	0.3	1.2	1.1	1
Cc1ccc(C(=O)C2CCN(CC(=O)Nc3nc(C)cs3)CC2)cc1	13	0.9	0.9	0.9	8
O=C(NC1=C(NC2CCS(=O)(=O)C2)C(=O)c2ccccc2C1=O)c1ccccc1 (stereo not given)	72*	0.3	0.7	0.9	51*
Fc1cccc(Nc2nc(Cl)nc(Cl)n2)c1	2	1	2.2*	1.8	4
COc1cc2c(cc1NC(=O)CSc1ccc(C)cc1)oc1ccccc12	31	0.7	0.9	0.9	1
CN1CCC(N(C)C(=S)NC(=O)c2cc(-c3cccc(Br)c3)nc3ccccc23)CC1	16	0.8	0.9	0.9	1
CCn1c(N)nc2c1c(=O)n(C)c(=O)n2C	-7	1.1	1	0.9	20
CCc1ccc(C2CC(=O)N3CN(c4ccccc4)CSC3=C2C#N)cc1 (stereo not given)	55*	0.5	1.5	1	19
Cc1ccc(S(=O)(=O)Nc2ccc3c(c2)nc2n3CCN(Cc3ccccc3)C2)cc1	16	0.8	2.2*	1.5	-1
CCOC(=O)C1CCCN(C/C(O)=C(\C#N)c2nc(-c3ccccc3)cs2)C1 (stereo not given)	17	0.8	1.4	1	12
COc1cc2c(cc1OC)CN(Cc1cc(=O)oc3cc(C)c(C)cc13)CC2	22	0.8	2.2*	1.5	3
NN/C(=C\[N+](=O)[O-])Nc1ccc(Cl)cc1	16	0.8	2*	1.5	3
COCCn1c(SCc2nc3sc(C(=O)OC)c(C)c3c(=O)[nH]2)nc2ccccc21	-5	1.1	1.2	1.2	7
